Results on five compounds are retold here after ChEMBL document CHEMBL4665627 (Eur J Med Chem, 2019).

Structures are written as SMILES. Converted amounts (≈) assume the structure as drawn.

For assay [1], the system named is Candida parapsilosis. As to the kind of experiment: Antifungal activity against Candida parapsilosis ATCC 22019 assessed as inhibition of fungal growth after 24 hrs by CLSI protocol based two fold serial dilution method. The settings on record: Lodderomyces parapsilosis. In kind it is functional. A digest of the protocol:
(§1)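 Two-fold serial broth dilution in 96-well plates following CLSI; MIC (mM) taken as the lowest concentration giving complete growth inhibition; MIC values from three independent experiments.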

Assay [2] relates to Pseudomonas aeruginosa. As to the kind of experiment: Antibacterial activity against Pseudomonas aeruginosa ATCC 27853 assessed as inhibition of bacterial growth after 24 hrs by CLSI protocol based two fold serial dilution method. In kind it is functional. A digest of the protocol: as §1
Assay [3] relates to Staphylococcus aureus. The experiment in a line: Antibacterial activity against methicillin-resistant Staphylococcus aureus N315 assessed as inhibition of bacterial growth after 24 hrs by CLSI protocol based two fold serial dilution method. In kind it is functional.
Assay [4] relates to Escherichia coli. As to the kind of experiment: Antibacterial activity against Escherichia coli assessed as inhibition of bacterial growth after 24 hrs by CLSI protocol based two fold serial dilution method. In kind it is functional. A digest of the protocol:
as §1

Assay [5] concerns Staphylococcus aureus. As to the kind of experiment: Antibacterial activity against Staphylococcus aureus ATCC 29213 assessed as inhibition of bacterial growth after 24 hrs by CLSI protocol based two fold serial dilution method. In kind it is functional.
Assay [6] relates to Candida tropicalis. As to the kind of experiment: Antifungal activity against Candida tropicalis assessed as inhibition of fungal growth after 24 hrs by CLSI protocol based two fold serial dilution method. Type of assay: functional. A digest of the protocol: as §1
Assay [7] relates to Staphylococcus aureus. As to the kind of experiment: Antibacterial activity against Staphylococcus aureus assessed as inhibition of bacterial growth after 24 hrs by CLSI protocol based two fold serial dilution method. Type of assay: functional. Summed up: as §1
In assay [8] the test system is Pseudomonas aeruginosa. As to the kind of experiment: Antibacterial activity against Pseudomonas aeruginosa assessed as inhibition of bacterial growth after 24 hrs by CLSI protocol based two fold serial dilution method. Type of assay: functional. A digest of the protocol:
as §1

In assay [9] the test system is Aspergillus fumigatus. As to the kind of experiment: Antifungal activity against Aspergillus fumigatus assessed as inhibition of fungal growth after 24 hrs by CLSI protocol based two fold serial dilution method. In kind it is functional. A digest of the protocol:
as §1

Assay [10] concerns Candida albicans. As to the kind of experiment: Antifungal activity against Candida albicans ATCC 90023 assessed as inhibition of fungal growth after 24 hrs by CLSI protocol based two fold serial dilution method. Type of assay: functional. Summed up: as §1
In assay [11] the test system is Klebsiella pneumoniae. The experiment in a line: Antibacterial activity against Klebsiella pneumoniae assessed as inhibition of bacterial growth after 24 hrs by CLSI protocol based two fold serial dilution method. In kind it is functional. A digest of the protocol:
as §1

Assay [12] deals with Candida albicans. The experiment in a line: Antifungal activity against Candida albicans assessed as inhibition of fungal growth after 24 hrs by CLSI protocol based two fold serial dilution method. Type of assay: functional. Summed up:
as §1

For assay [13], the system named is Enterococcus faecalis. The experiment in a line: Antibacterial activity against Enterococcus faecalis assessed as inhibition of bacterial growth after 24 hrs by CLSI protocol based two fold serial dilution method. In kind it is functional. Summed up:
as §1

For assay [14], the system named is Escherichia coli. The experiment in a line: Antibacterial activity against Escherichia coli ATCC 25922 assessed as inhibition of bacterial growth after 24 hrs by CLSI protocol based two fold serial dilution method. In kind it is functional. Summed up: as §1
Assay [15] has as its system Saccharomyces cerevisiae. As to the kind of experiment: Inhibition of Saccharomyces cerevisiae CGMCC 2.145 chitin synthase at 300 ug/ml using GlcNAc and UDP-GlcNAc as substrate incubated for 60 mins by microplate reader analysis relative to control. The settings on record: dose 300.0 µg/ml. A digest of the protocol: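 Chitin synthase inhibition ratio measured at 300 µg/mL test compound, relative to untreated control.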

The test system of assay [16] is Staphylococcus aureus. As to the kind of experiment: Antibacterial activity against Staphylococcus aureus ATCC 25923 assessed as inhibition of bacterial growth after 24 hrs by CLSI protocol based two fold serial dilution method. In kind it is functional. Summed up:
as §1

For assay [17], the system named is Acinetobacter baumannii. The experiment in a line: Antibacterial activity against Acinetobacter baumannii assessed as inhibition of bacterial growth after 24 hrs by CLSI protocol based two fold serial dilution method. Type of assay: functional. A digest of the protocol:
as §1

The nature of assay [18]: Inhibition of Saccharomyces cerevisiae CGMCC 2.145 chitin synthase using GlcNAc and UDP-GlcNAc as substrate incubated for 60 mins by microplate reader analysis. Summed up:
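Chitin synthase IC50 determined from concentration–inhibition curves.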

Broadly, the MIC is the least concentration at which growth counts as inhibited. As usually defined, the inhibition is the share of the control response that was lost under treatment. The low end stands for a response near the control, the high end for a response far below the control. With `CCN(CC)C(=O)CN1CCN(c2cc3c(cc2F)c(=O)c(-c2csc(N)n2)cn3CC)CC1`, the MIC in assay [1] worked out at 132 µM (≈ 64.2 µg/mL); in assay [2], 132 µM (≈ 64.2 µg/mL); in assay [3], 66 µM (≈ 32.1 µg/mL); in assay [4], 66 µM (≈ 32.1 µg/mL); in assay [5], 66 µM (≈ 32.1 µg/mL); in assay [6] it was 132 µM (≈ 64.2 µg/mL). Also, the MIC in [7] stood at 137 µM (≈ 66.7 µg/mL); in assay [8], 132 µM (≈ 64.2 µg/mL); in assay [9], 66 µM (≈ 32.1 µg/mL); in [10] it was 66 µM (≈ 32.1 µg/mL); in [11], 263 µM (≈ 128 µg/mL); in assay [12], 66 µM (≈ 32.1 µg/mL). For the same compound, the MIC in assay [13] amounted to 132 µM (≈ 64.2 µg/mL); in assay [14] it was 66 µM (≈ 32.1 µg/mL); in assay [16], 16 µM (≈ 7.79 µg/mL); in assay [17], 16 µM (≈ 7.79 µg/mL). For the same compound, in [15], the inhibition was 49.1%.
In the case of `CCCCN1CCN(c2cc3c(cc2F)c(=O)c(-c2csc(N)n2)cn3CC)CC1`, the MIC was 19 µM (≈ 8.16 µg/mL) in [1]; 75 µM (≈ 32.2 µg/mL) in assay [2]; 149 µM (≈ 64 µg/mL) in assay [3]; 149 µM (≈ 64 µg/mL) in assay [4]; 19 µM (≈ 8.16 µg/mL) in assay [5]; 9 µM (≈ 3.87 µg/mL) in assay [6]. In addition, the MIC in [7] was found to be 75 µM (≈ 32.2 µg/mL); in [8] it was 298 µM (≈ 128 µg/mL); in [9] it was 9 µM (≈ 3.87 µg/mL); in assay [10], 149 µM (≈ 64 µg/mL); in [11] it was 5 µM (≈ 2.15 µg/mL); in [12] it was 149 µM (≈ 64 µg/mL). Moreover, the minimum inhibitory concentration (MIC) in [13] came to 75 µM (≈ 32.2 µg/mL); in assay [14], 37 µM (≈ 15.9 µg/mL); in assay [16], 9 µM (≈ 3.87 µg/mL); in [17] it was 19 µM (≈ 8.16 µg/mL). Also, in assay [15], the inhibition was determined as 41.4%.
In general, IC50 refers to the concentration that gives 50% inhibition. Turning to `NC(=O)OC[C@H](O)[C@@H](O)[C@H](N)C(=O)N[C@H](C(=O)O)[C@H]1O[C@@H](n2cc(CO)c(=O)[nH]c2=O)[C@H](O)[C@@H]1O` [POLYOXIN B], the inhibition in assay [15] is 81%. In [18], this compound showed an IC50 of 120 µM.
In the case of `CCn1cc(-c2csc(N)n2)c(=O)c2cc(F)c(N3CCN(C(C)=O)CC3)cc21`, the MIC in assay [1] was determined as 39 µM (≈ 16.2 µg/mL); in assay [2] it was 10 µM (≈ 4.15 µg/mL); in assay [3], 77 µM (≈ 32 µg/mL); in [4], 77 µM (≈ 32 µg/mL); in [5], 19 µM (≈ 7.89 µg/mL); in assay [6], 77 µM (≈ 32 µg/mL). Also, the MIC came out at 77 µM (≈ 32 µg/mL) in [7]; 39 µM (≈ 16.2 µg/mL) in assay [8]; 19 µM (≈ 7.89 µg/mL) in assay [9]; 19 µM (≈ 7.89 µg/mL) in assay [10]; 39 µM (≈ 16.2 µg/mL) in assay [11]; 19 µM (≈ 7.89 µg/mL) in assay [12]. The MIC in assay [13], in assay [14], in assay [16] and in [17] was 39 µM (≈ 16.2 µg/mL) in each case. This compound also had an inhibition in assay [15] of 71.1%.
Turning to `CCn1cc(-c2csc(N)n2)c(=O)c2cc(F)c(N3CCN(Cc4ccc(Cl)cc4)CC3)cc21`, the MIC in assay [1] came out at 16 µM (≈ 7.97 µg/mL); in assay [2], 32 µM (≈ 15.9 µg/mL); in [3] it was 16 µM (≈ 7.97 µg/mL); in assay [4], 32 µM (≈ 15.9 µg/mL); in assay [5], 64 µM (≈ 31.9 µg/mL); in [6], 32 µM (≈ 15.9 µg/mL). For the same compound, the MIC came to 64 µM (≈ 31.9 µg/mL) in assay [7]; 257 µM (≈ 128 µg/mL) in assay [8]; 515 µM (≈ 256 µg/mL) in assay [9]; 64 µM (≈ 31.9 µg/mL) in [10]; 129 µM (≈ 64.2 µg/mL) in [11]; 32 µM (≈ 15.9 µg/mL) in assay [12]. Further, the MIC was determined as 16 µM (≈ 7.97 µg/mL) in assay [13], 32 µM (≈ 15.9 µg/mL) in assay [14], 16 µM (≈ 7.97 µg/mL) in [16] and 32 µM (≈ 15.9 µg/mL) in assay [17]. Also, the inhibition in [15] was 56.2%. In assay [18], 320 µM corresponded to half-maximal inhibition (IC50).
